Active and inactive are the calls of the source. The calls are words filed in the database; no cut-off is given here.
Legend:
Plasmodium falciparum [1] = assay: Antimalarial activity against chloroquine-resistant Plasmodium falciparum K1 after 24 hrs by semiautomated micro dilution assay; assay type: functional, organism-based; conditions: K1, 24 h
In short: (§1)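 Asynchronous P. falciparum cultures on human erythrocytes (0.5% parasitaemia, 1% final haematocrit) were exposed to serially diluted drug for 24 h at 37 °C. [³H]hypoxanthine was then added for a further 24 h. Cells were freeze-thawed, harvested onto glass-fibre filters and scintillation-counted against a drug-free control on the same plate. IC50 was read from concentration-response curves (mean ± SD, independent experiments). DMSO was ≤0.1%.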

[2] = Selectivity index, ratio of CC50 for human MRC5 cells to IC50 for Plasmodium falciparum K1; assay type: functional
In short: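 Ratio of MRC-5 CC50 to P. falciparum K1 IC50. CC50: 7-day MTT assay at 540 nm, from two experiments. IC50: asynchronous cultures (0.5% parasitaemia, 1% haematocrit) exposed to drug for 24 h at 37 °C, then [³H]hypoxanthine added for a further 24 h. Incorporation compared with drug-free controls; mean of independent experiments.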

[3] = Cytotoxicity against human […] cells after 7 days by MTT assay; assay type: cell-based
In short: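 MRC-5 human embryonic lung cells seeded at 5000 per well. After 24 h, cells were washed and given two-fold drug dilutions (32 to 1.6) in RPMI + 5% FCS, with final DMSO below 0.5%. Incubated 7 days at 37 °C in 5% CO₂. MTT read-out as % reduction of 540 nm absorbance versus untreated cultures. CC50 from two experiments.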

Plasmodium falciparum [4] = assay: Antimalarial activity against chloroquine-sensitive Plasmodium falciparum Thai after 24 hrs by semiautomated micro dilution assay
Plasmodium falciparum [5] = assay: Antimalarial activity against chloroquine-resistant Plasmodium falciparum FcB1R after 24 hrs by semiautomated micro dilution assay; assay type: functional, organism-based; in short: as §1
[6] = Inhibition of haem polymerization after 24 hrs; assay type: functional
In short: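 Lipid-induced β-hematin formation: hemin in 25 mM NaOH mixed with a 1-monooleoylglycerol suspension in 90 mM sodium acetate, pH 5. Drug added from DMSO stock; controls received equal DMSO. Incubated 24 h at 37 °C, in duplicate. Samples centrifuged at 4 °C, and the pellet washed repeatedly with 10 mM sodium phosphate pH 7.4 containing 2.5% SDS.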

Plasmodium berghei [7] = assay: Antimalarial activity as reduced parasitaemia in Plasmodium berghei ANKA 65 infected Swiss CD1 mice (Mus musculus) at 20 mg/kg initial oral followed by intraperitoneal dose after 4 days; assay type: functional; parameters: scale not given: the % may be the effect or the level left
Plasmodium berghei [8] = assay: Antimalarial activity as reduced parasitaemia in Plasmodium berghei ANKA 65 infected Swiss CD1 mice (Mus musculus) at 40 mg/kg initial oral followed by intraperitoneal dose after 4 days; assay type: functional; parameters: scale not given: the % may be the effect or the level left
In short: (§2)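 P. berghei ANKA 65 in 4-week-old female Swiss CD-1 mice (20–25 g), infected ip with about 10⁷ parasitized erythrocytes from a donor. Treatment at 40 mg/kg in 100% DMSO: first dose oral at infection, then ip on the following four days. Three mice per group, with three DMSO-dosed infected controls. Parasite reduction read on day 4; survival compared with untreated controls.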

Plasmodium berghei [9] = assay: Antimalarial activity as increased MST in Plasmodium berghei ANKA 65 infected Swiss CD1 mice (Mus musculus) at 20 mg/kg initial oral followed by intraperitoneal dose after 4 days; assay type: functional
Plasmodium berghei [10] = assay: Antimalarial activity as increased MST in Plasmodium berghei ANKA 65 infected Swiss CD1 mice (Mus musculus) at 40 mg/kg initial oral followed by intraperitoneal dose after 4 days; assay type: functional, organism-based; parameters: dose 40 mg/kg; in short: as §2
Plasmodium berghei [11] = assay: Antimalarial activity in Plasmodium berghei ANKA 65 infected Swiss CD1 mice (Mus musculus) as reduced parasitaemia at 10 mg/kg initial oral dose and further intraperitoneal dose after 4 days; assay type: functional; parameters: scale not given: the % may be the effect or the level left
Plasmodium berghei [12] = assay: Antimalarial activity as increased MST in Plasmodium berghei ANKA 65 infected Swiss CD1 at 10 mg/kg initial oral followed by intraperitoneal dose after 4 days; assay type: functional, organism-based; parameters: dose 10 mg/kg

Row | Compound | IC50 (Plasmodium falciparum [1]) | Ratio CC50/IC50 [2] | CC50 at 168 h [3] | IC50 (Plasmodium falciparum [4]) | IC50 (Plasmodium falciparum [5]) | IC50 [6] | Activity (Plasmodium berghei [7]) | Activity (Plasmodium berghei [8]) | Activity (Plasmodium berghei [9]) | Activity (Plasmodium berghei [10]) | Activity (Plasmodium berghei [11]) | Activity (Plasmodium berghei [12])
1 | CCN(CC)Cc1ccc(O)c(Nc2ccnc3cc(Cl)ccc23)c1 | 32.6 nM | 583 | 19000 nM | 15.2 nM | – | – | – | – | – | – | – | –
2 | CCN(CC)Cc1cccc(Nc2ccnc3cc(Cl)ccc23)c1O | 262 nM | >95 | > 25000 nM | 104 nM | 95.2 nM | – | – | – | – | – | – | –
3 | CCN(CC)Cc1ccc(Nc2ccnc3cc(Cl)ccc23)cc1O [ISOQUINE] | 7.3 nM | 1096 | 8000 nM | 4.3 nM | 5.4 nM | – | – | – | – | – | – | –
4 | CCN(CC)Cc1cc(NCCN2CCCCC2)cc(Nc2ccnc3cc(Cl)ccc23)c1 | 26.5 nM | 152 | 4000 nM | 15.6 nM | 19.1 nM | – | – | – | – | – | – | –
5 | CCN(CC)Cc1cc(N)cc(Nc2ccnc3cc(Cl)ccc23)c1 | 32.3 nM | 774 | > 25000 nM | 16.3 nM | 18.1 nM | 153000 nM | 96% | 100% | 63% | Active | – | –
6 | CCN(CC)CCCC(C)Nc1ccnc2cc(Cl)ccc12 (stereo not drawn) [CHLOROQUINE] | – | – | > 32000 nM | – | – | 70000 nM | – | – | – | – | 100% | Active
7 | CCN(CC)Cc1cc(O)cc(Nc2ccnc3cc(Cl)ccc23)c1 | 42.8 nM | >584 | > 25000 nM | 25.3 nM | 35.2 nM | – | – | – | – | – | – | –
8 | CCN(CC)Cc1cccc(Nc2ccnc3cc(Cl)ccc23)c1 | 17.1 nM | 731 | 12500 nM | 13.2 nM | 15.8 nM | – | – | – | – | – | – | –
9 | CCN(CC)Cc1cc(Nc2ccnc3cc(Cl)ccc23)ccc1O.Cl | – | 1276 | 12000 nM | – | – | 48000 nM | – | – | – | – | 100% | Active

— ChEMBL document CHEMBL1149757, “Synthesis and antimalarial activity of new analogues of amodiaquine” (Eur J Med Chem, 2008)
